Blank lines part the entries; values can stand above or below the compound they belong to. Active and inactive are the calls of the source. The rule behind the calls is not given here.
Experiments:
Histamine H3 receptor = Histamine H3 receptor (Rattus norvegicus, UniProt Q9QYN8); assay: Displacement of N-[3H]-methylhistamine from histamine H3 receptor in rat cortex membranes; type: cell membranes, Membrane
[1] = Half life in Sprague-Dawley rat at 3 mg/kg, iv by LC-MS/MS analysis; type: ADME, organism-based; design: dose 3 mg/kg, route intravenous; details: in vivo
In short: (§1)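 Rat PK after IV and PO dosing; plasma Cmax, Tmax, IV half-life and Vss determined; oral bioavailability from AUCpo/AUCiv. Metabolite exposure determined after a 3 mg/kg PO parent dose.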

Plasma = assay: Cmax in Sprague-Dawley rat plasma assessed as (R)-3-(4'-(2-(2-methylpyrrolidin-1-yl)ethyl)biphenyl-4-ylsulfonyl)propan-1-ol level at 3 mg/kg, po and iv by LC-MS/MS analysis; type: ADME, organism-based; design: dose 3 mg/kg, route oral; details: in vivo; in short: as §1
[2] = Tmax in Sprague-Dawley rat at 3 mg/kg, po and iv by LC-MS/MS analysis; type: ADME, organism-based; design: dose 3 mg/kg, route oral; details: in vivo
In short: (§2)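 Rats were given the compound both IV and PO in a routine PK study. Tmax came from the PO arm and Vss from the IV arm.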

[3] = Ratio of (R)-3-(4'-(2-(2-methylpyrrolidin-1-yl)ethyl)biphenyl-4-ylsulfonyl)propan-1-ol level in brain to plasma in Sprague-Dawley rat at 3 mg/kg, po and iv after 0.75 to 3 hrs by LC-MS/MS analysis; type: ADME, organism-based; design: dose 3 mg/kg, route oral
In short: (§3)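 Exposure to the hydroxylated metabolite was measured after the propyl parent was given to rats at 3 mg/kg PO. Brain (µg/mg) and plasma (µg/mL) levels were taken at 3 time points, and the ratio was the mean.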

Rattus norvegicus [4] = assay: Volume of distribution at steady state in Sprague-Dawley rat at 3 mg/kg, po and iv by LC-MS/MS analysis; type: ADME, organism-based; design: dose 3 mg/kg, route oral; details: in vivo; in short: as §2
Rattus norvegicus [5] = assay: Inhibition of RAMH-induced dipsogenia in po dosed Sprague-Dawley rat administered 30 mins prior to RAMH challenge measured up to 20 mins; type: functional; details: read-out: MED
In short: (§4)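 Rats given compound orally 0.5 h (or, for duration of action, at selected times up to 6 h) before RAMH 10 mg/kg SC; water consumed over 20 min measured. Screening doses 1 or 0.3 mg/kg PO, also 0.1 mg/kg; duration study at 0.6 mg/kg PO. MED = minimum dose fully inhibiting drinking; means ± SEM.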

[6] = Oral bioavailability in Sprague-Dawley rat at 3 mg/kg by LC-MS/MS analysis; type: ADME, organism-based; details: in vivo; in short: as §1
Rattus norvegicus [7] = assay: Tmax in Sprague-Dawley rat assessed as (R)-3-(4'-(2-(2-methylpyrrolidin-1-yl)ethyl)biphenyl-4-ylsulfonyl)propan-1-ol level at 3 mg/kg, po and iv by LC-MS/MS analysis; type: ADME, organism-based; design: dose 3 mg/kg, route oral; details: in vivo; in short: as §3
[8] = Cmax in Sprague-Dawley rat plasma at 3 mg/kg, po and iv by LC-MS/MS analysis; type: ADME, organism-based; design: dose 3 mg/kg, route oral; in short: as §1
Rattus norvegicus [9] = assay: Inhibition of RAMH-induced dipsogenia in Sprague-Dawley rat at 0.6 mg/kg, po administered 6 hrs prior to RAMH challenge measured up to 20 mins; type: functional; in short: as §4
[10] = Tmax in Sprague-Dawley rat at 10 mg/kg, po and iv by LC-MS/MS analysis; type: ADME, organism-based; design: dose 10 mg/kg, route oral; details: in vivo; in short: as §2
[11] = target: Voltage-gated inwardly rectifying potassium channel KCNH2 (Homo sapiens, UniProt Q12809); assay: Inhibition of human ERG by patch-clamp assay
[12] = Cmax in Sprague-Dawley rat plasma at 10 mg/kg, po and iv by LC-MS/MS analysis; type: ADME, organism-based; design: dose 10 mg/kg, route oral; in short: as §1
[13] = Ratio of drug level in brain to plasma in Sprague-Dawley rat at 10 mg/kg, po and iv after 0.75 to 3 hrs by LC-MS/MS analysis; type: ADME, organism-based; design: dose 10 mg/kg, route oral; details: read-out: BPR
In short: (§5)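 Brain (µg/mg) and plasma (µg/mL) levels were measured after oral dosing, with three rats per time point. The b/p ratio was the mean of the nine individual ratios.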

Rattus norvegicus [14] = assay: Volume of distribution at steady state in Sprague-Dawley rat at 10 mg/kg, po and iv by LC-MS/MS analysis; type: ADME, organism-based; design: dose 10 mg/kg, route oral; details: in vivo; in short: as §2
[15] = Oral bioavailability in Sprague-Dawley rat at 10 mg/kg by LC-MS/MS analysis; type: ADME, organism-based; details: in vivo; in short: as §1
hERG (KCNH2) = hERG (KCNH2) (Homo sapiens, UniProt Q12809); assay: Inhibition of human ERG at 3 uM by patch-clamp assay
[16] = Half life in Sprague-Dawley rat at 10 mg/kg, iv by LC-MS/MS analysis; type: ADME, organism-based; design: dose 10 mg/kg, route intravenous; details: in vivo; in short: as §1
Rattus norvegicus [17] = assay: Inhibition of RAMH-induced dipsogenia in Sprague-Dawley rat at 0.6 mg/kg, po administered 30 mins prior to RAMH challenge measured up to 20 mins; type: functional, organism-based; design: dose 0.6 mg/kg; in short: as §4
[18] = target: Histamine H4 receptor (Homo sapiens) (UniProt Q9H3N8); assay: Binding affinity to H4 receptor at 10 uM relative to control
In short: (§6)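 Broad binding panel of 80 receptors, including histamine H1, H2 and H4, with compound tested at 10 µM; binding expressed as percent of control.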

Rattus norvegicus [19] = assay: Effect on sleep-awake cycle in EEG/EMG Sprague-Dawley rat model assessed as increase in wakefulness at 0.3 mg/kg, po measured for 1 hr; type: functional, organism-based; design: dose 0.3 mg/kg
In short: (§7)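 Rats with chronically implanted cortical electrodes dosed orally (0.6 mg/kg; dose-response also run) during subjective night, about four hours after lights on; wake time recorded over 8 h versus vehicle and assessed over first 1, 2 and 4 h; means ± SEM.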

Rattus norvegicus [20] = assay: Inhibition of RAMH-induced dipsogenia in Sprague-Dawley rat at 0.6 mg/kg, po administered 1 hr prior to RAMH challenge measured up to 20 mins; type: functional, organism-based; design: dose 0.6 mg/kg; in short: as §4
Rattus norvegicus [21] = assay: Effect on sleep-awake cycle in EEG/EMG Sprague-Dawley rat model assessed as increase in wakefulness at 0.3 mg/kg, po measured for 2 hrs; type: functional, organism-based; design: dose 0.3 mg/kg; in short: as §7
Rattus norvegicus [22] = assay: Inhibition of RAMH-induced dipsogenia in Sprague-Dawley rat at 0.1 mg/kg, po administered 30 mins prior to RAMH challenge measured up to 20 mins; type: functional, organism-based; design: dose 0.1 mg/kg; in short: as §4
[23] = target: Histamine H1 receptor (Homo sapiens) (UniProt P35367); assay: Binding affinity to H1 receptor at 10 uM relative to control; in short: as §6
Rattus norvegicus [24] = assay: Effect on sleep-awake cycle in EEG/EMG Sprague-Dawley rat model assessed as increase in wakefulness at 0.6 mg/kg, po measured for 4 hrs; type: functional, organism-based; design: dose 0.6 mg/kg; in short: as §7
Rattus norvegicus [25] = assay: Effect on sleep-awake cycle in EEG/EMG Sprague-Dawley rat model assessed as increase in wakefulness at 0.6 mg/kg, po measured for 2 hrs; type: functional, organism-based; design: dose 0.6 mg/kg; in short: as §7
[26] = target: Histamine H2 receptor (Homo sapiens) (UniProt P25021); assay: Binding affinity to H2 receptor at 10 uM relative to control; in short: as §6
[27] = Ratio of drug level in brain to plasma in Sprague-Dawley rat at 3 mg/kg, po and iv after 0.75 to 3 hrs by LC-MS/MS analysis; type: ADME, organism-based; design: dose 3 mg/kg, route oral; details: read-out: BPR; in short: as §5
[28] = Solubility of the compound in water; type: physicochemical

Chain of Histamine H3 receptor (Q9QYN8 whole entry): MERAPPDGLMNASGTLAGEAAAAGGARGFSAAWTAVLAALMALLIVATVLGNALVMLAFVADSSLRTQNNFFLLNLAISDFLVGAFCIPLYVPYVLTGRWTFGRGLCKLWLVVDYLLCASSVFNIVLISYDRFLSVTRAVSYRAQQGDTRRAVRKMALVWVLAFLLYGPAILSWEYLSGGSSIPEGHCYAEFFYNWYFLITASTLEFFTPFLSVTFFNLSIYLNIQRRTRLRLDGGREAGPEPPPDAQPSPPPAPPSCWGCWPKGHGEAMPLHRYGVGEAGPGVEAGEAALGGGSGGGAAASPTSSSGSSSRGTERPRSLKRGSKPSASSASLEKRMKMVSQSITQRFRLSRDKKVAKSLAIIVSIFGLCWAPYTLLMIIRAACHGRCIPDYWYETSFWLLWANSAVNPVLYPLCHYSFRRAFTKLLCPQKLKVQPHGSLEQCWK
Chain of Voltage-gated inwardly rectifying potassium channel KCNH2 (Q12809 whole entry): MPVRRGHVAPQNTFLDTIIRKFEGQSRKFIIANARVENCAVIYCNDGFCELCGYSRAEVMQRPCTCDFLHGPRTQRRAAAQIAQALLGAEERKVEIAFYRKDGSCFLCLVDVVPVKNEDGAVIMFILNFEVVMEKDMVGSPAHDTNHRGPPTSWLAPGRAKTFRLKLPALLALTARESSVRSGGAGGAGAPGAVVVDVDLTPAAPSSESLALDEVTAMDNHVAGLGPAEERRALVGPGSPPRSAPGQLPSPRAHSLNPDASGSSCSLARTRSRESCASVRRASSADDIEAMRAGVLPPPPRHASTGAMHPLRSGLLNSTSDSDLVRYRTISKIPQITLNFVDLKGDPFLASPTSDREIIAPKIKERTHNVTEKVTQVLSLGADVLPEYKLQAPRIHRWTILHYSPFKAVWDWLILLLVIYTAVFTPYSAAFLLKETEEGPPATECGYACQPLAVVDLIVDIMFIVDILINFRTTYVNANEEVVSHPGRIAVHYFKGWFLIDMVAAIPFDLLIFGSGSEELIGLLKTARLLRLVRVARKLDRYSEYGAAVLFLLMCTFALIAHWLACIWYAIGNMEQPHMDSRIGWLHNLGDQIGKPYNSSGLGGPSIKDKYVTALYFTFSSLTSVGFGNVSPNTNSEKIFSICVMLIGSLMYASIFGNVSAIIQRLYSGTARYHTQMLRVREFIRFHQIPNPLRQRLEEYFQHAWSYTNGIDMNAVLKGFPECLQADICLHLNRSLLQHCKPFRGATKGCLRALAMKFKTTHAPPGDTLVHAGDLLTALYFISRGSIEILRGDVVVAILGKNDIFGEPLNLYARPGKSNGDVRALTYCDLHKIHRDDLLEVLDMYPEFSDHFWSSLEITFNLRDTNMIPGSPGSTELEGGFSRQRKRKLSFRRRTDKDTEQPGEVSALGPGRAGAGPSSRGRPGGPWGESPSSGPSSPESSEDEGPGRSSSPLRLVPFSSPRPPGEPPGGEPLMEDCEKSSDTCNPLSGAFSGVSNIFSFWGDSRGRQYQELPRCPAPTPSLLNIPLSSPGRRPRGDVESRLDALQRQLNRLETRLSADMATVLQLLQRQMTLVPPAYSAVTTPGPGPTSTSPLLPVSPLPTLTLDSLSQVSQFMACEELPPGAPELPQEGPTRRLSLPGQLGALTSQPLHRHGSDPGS
Chain of hERG (KCNH2) (Q12809 whole entry): as above
Chain of Histamine H2 receptor (Homo sapiens) (P25021 whole entry): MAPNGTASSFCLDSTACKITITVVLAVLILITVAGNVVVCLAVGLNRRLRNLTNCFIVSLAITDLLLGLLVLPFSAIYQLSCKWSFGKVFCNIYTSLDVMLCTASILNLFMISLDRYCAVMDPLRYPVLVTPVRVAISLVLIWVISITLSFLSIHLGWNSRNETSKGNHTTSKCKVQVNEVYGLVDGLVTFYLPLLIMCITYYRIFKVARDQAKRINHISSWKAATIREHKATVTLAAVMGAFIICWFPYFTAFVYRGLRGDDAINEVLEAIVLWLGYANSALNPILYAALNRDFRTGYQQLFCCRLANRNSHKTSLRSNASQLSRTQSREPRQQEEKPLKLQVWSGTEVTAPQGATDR
Chain of Histamine H1 receptor (Homo sapiens) (P35367 whole entry): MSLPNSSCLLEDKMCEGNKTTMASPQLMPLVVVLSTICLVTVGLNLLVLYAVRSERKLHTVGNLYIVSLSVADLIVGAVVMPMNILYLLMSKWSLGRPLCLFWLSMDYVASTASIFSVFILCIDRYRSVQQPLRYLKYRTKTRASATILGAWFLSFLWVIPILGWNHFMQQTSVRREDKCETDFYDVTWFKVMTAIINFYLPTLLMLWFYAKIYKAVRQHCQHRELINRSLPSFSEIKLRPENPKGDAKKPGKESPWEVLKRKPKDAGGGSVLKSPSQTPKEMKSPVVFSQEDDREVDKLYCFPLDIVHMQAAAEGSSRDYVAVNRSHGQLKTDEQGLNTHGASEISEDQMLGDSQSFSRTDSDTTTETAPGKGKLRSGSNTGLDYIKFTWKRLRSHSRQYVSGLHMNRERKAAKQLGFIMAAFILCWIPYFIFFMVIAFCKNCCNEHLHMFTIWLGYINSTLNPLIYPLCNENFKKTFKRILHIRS

SMILES: COCCS(=O)(=O)c1ccc(-c2ccc(CCN3CCC[C@@H]3C)cc2)cc1
Ki (Histamine H3 receptor): 13.2 nM

SMILES: CC(C)S(=O)(=O)c1ccc(-c2ccc(CCN3CCC[C@H]3C)cc2)cc1
Ki (Histamine H3 receptor): 2.65 nM

SMILES: COCCS(=O)(=O)c1ccc(-c2ccc(CCN3CCC[C@H]3C)cc2)cc1 [listing 1 of 2 here]
inhibition in vivo at 0.6 mg/kg (Rattus norvegicus [9]): < 20% | Tmax [10]: 18 min | IC50 [11]: 7400 nM | Cmax [12]: 184 ng/mL | Kp [13]: 1.73 | Vdss (Rattus norvegicus [14]): 7.6 L/kg | minimal effective dose (Rattus norvegicus [5]): 0.3 mg/kg | bioavailability [15]: 68.5% | Ki (Histamine H3 receptor): 1.4 nM | inhibition at 3 µM (hERG (KCNH2)): 29% | half-life [16]: 42 min

SMILES: COCCCS(=O)(=O)c1ccc(-c2ccc(CCN3CCC[C@H]3C)cc2)cc1
inhibition (Rattus norvegicus [17]): Active | inhibition [18]: < 50% | Activity (Rattus norvegicus [19]): Active | inhibition (Rattus norvegicus [20]): Active | Activity (Rattus norvegicus [21]): inactive | inhibition (Rattus norvegicus [22]): inactive | inhibition [23]: < 50% | Activity (Rattus norvegicus [24]): inactive | Activity (Rattus norvegicus [25]): Active | inhibition [26]: < 50%

SMILES: C[C@@H]1CCCN1CCc1ccc(-c2ccc(S(=O)(=O)C3CCCC3)cc2)cc1
Ki (Histamine H3 receptor): 1 nM

SMILES: COCCS(=O)(=O)c1ccc(-c2ccc(CCN3CCC[C@H]3C)cc2)cc1.Cl
solubility [28]: > 30 mg/mL

SMILES: COCCS(=O)(=O)c1ccc(-c2ccc(CCN3CCC[C@H]3C)cc2)cc1 [listing 2 of 2 here]
inhibition (Rattus norvegicus [17]): Active | inhibition (Rattus norvegicus [20]): Active | inhibition (Rattus norvegicus [22]): inactive

Second part, led by results:

half-life [1]: 18 min | Cmax (Plasma): 449 ng/mL | Tmax [2]: 6 min | BPR [3]: 0.7 | Vdss (Rattus norvegicus [4]): 5.9 L/kg | bioavailability [6]: < 0.1% | Ki (Histamine H3 receptor): 0.6 nM | Tmax (Rattus norvegicus [7]): 180 min | Cmax [8]: 6 ng/mL
SMILES: CCCS(=O)(=O)c1ccc(-c2ccc(CCN3CCC[C@H]3C)cc2)cc1
minimal effective dose (Rattus norvegicus [5]): 0.3 mg/kg

Ki (Histamine H3 receptor): 0.2 nM
SMILES: C[C@@H]1CCCN1CCc1ccc(-c2ccc(S(=O)(=O)CC3CCCCO3)cc2)cc1 (some centres not stated)

Kp [27]: 1.75 | half-life [1]: 84 min | Tmax [2]: 18 min | Vdss (Rattus norvegicus [4]): 14.3 L/kg | bioavailability [6]: 46% | Ki (Histamine H3 receptor): 0.9 nM | Cmax [8]: 57 ng/mL
SMILES: CCS(=O)(=O)c1ccc(-c2ccc(CCN3CCC[C@H]3C)cc2)cc1
minimal effective dose (Rattus norvegicus [5]): 0.3 mg/kg

— ChEMBL document CHEMBL1932985, “Identification of biaryl sulfone derivatives as antagonists of the histamine H₃ receptor: discovery of (R)-1-(2-(4'-(3-methoxypropylsulfonyl)biphenyl-4-yl)ethyl)-2-methylpyrrolidine (APD916)” (Bioorg Med Chem Lett, 2012)
